# Measured values from article PMC3778918 (Clinical cancer research : an official journal of the …, 2013).
# Entries after “also recorded” stand apart in the source; their conditions may differ.
# Experiments:
# [1] = system: MMTV-Neu tumors; experiment: Short-term tumor volume response, MMTV-Neu GEMM; assay type: in vivo, mice (FVB/n); settings: MMTV-Neu model; for Tumor response (change in tumor volume), in words: 21-day treatment
# In short: (§1)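 FVB/n transgenic mice bred in-house, enrolled at spontaneous mammary tumor onset (~0.5 cm), randomized to treatment or untreated control groups. Injectable agents given i.p. once weekly, three doses over 21 days; oral agents milled into chow, given continuously; combinations at single-agent doses. Caliper and/or ultrasound measurements; volume = (width)² × length/2; response = percent volume change at day 21.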
# [2] = system: T11/TP53−/− tumors; experiment: Short-term tumor volume response, T11/TP53-/- OST; assay type: in vivo, mice (BALB/c); settings: T11/TP53−/− model, 14-day treatment
# [3] = system: C3(1)-T-antigen tumors; experiment: Short-term tumor volume response, C3; assay type: in vivo, mice (FVB/n); settings: C3(1)-T-antigen model; for Tumor response (change in tumor volume), in words: 21-day treatment
# In short: as §1
# [4] = system: MMTV-Neu tumors; experiment: Overall survival of tumor-bearing mice, MMTV-Neu; assay type: in vivo, mice (FVB/n); settings: MMTV-Neu model, single agent
# [5] = Paclitaxel pharmacokinetics in plasma and tumor; assay type: in vivo, transgenic FVB/n mice bearing the MMTV-Neu transgene
SMILES,"Tumor response (change in tumor volume), in words [1]","Tumor response (change in tumor volume), in words [2]","Tumor response (change in tumor volume), in words [3]","Extension of lifespan, in words [4]",Subset of treated mice showing potent activity [3],Tumor regression ([1]; all tumors),Median survival ([4]; untreated median 29 days),"AUC(0-inf) ([5]; FVB/n (MMTV-Neu transgenic), mouse, plasma, ip, 10 mg/kg)","AUC0-∞ in tumor ([5]; single IP dose 10 mg/kg, MMTV-Neu mice, tumor)"
"N.N.O=C([O-])C1(C(=O)[O-])CCC1.[Pt+2] [carboplatin, Carboplatin]",modest but significant responses,modest but significant responses,modest but significant responses,,,,,,
C#Cc1cccc(Nc2ncnc3cc(OCCOC)c(OCCOC)cc23)c1 [erlotinib],highly effective,,,to some extent,~40%,,,,
CS(=O)(=O)CCNCc1ccc(-c2ccc3ncnc(Nc4ccc(OCc5cccc(F)c5)c(Cl)c4)c3c2)o1 [lapatinib],exceptional efficacy; also recorded: highly effective; also recorded: complete tumor regression,neither erlotinib nor lapatinib were effective,ineffective,greatly extended lifespan,,~100%,154 days,,
CC(=O)O[C@H]1C(=O)[C@@]2(C)[C@H]([C@H](OC(=O)c3ccccc3)[C@]3(O)C[C@H](OC(=O)[C@H](O)[C@@H](NC(=O)c4ccccc4)c4ccccc4)C(C)=C1C3(C)C)[C@]1(OC(C)=O)CO[C@@H]1C[C@@H]2O [paclitaxel],no response,no response,no response,,,,,6300 ng·h/mL,42.4 µg·h/g
